Experimental data published in PMC6170741 (Investigational new drugs, 2018).

What was measured:
[1] = test system: patients with solid tumors; experiment: Phase I safety and tolerability; type: in vivo
[2] = Repeat dose plasma pharmacokinetics in patients; type: in vivo, human
How it was run: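 Fasted patients took oral capsules once daily. Steady-state plasma was sampled up to 24 h post-dose on day 8 (10 and 20 mg cohorts), day 15 (40–150 mg cohorts), day 7 (7-on/7-off) or day 22 (t.i.w.). Dose-reduced patients were sampled at the new dose. Drug was measured by liquid-liquid extraction and HPLC-MS/MS (validated 1–1000 ng/mL; LLOQ 1.00 ng/mL). Parameters were derived non-compartmentally.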

AKT1 = settings: read-out: AKT1 Ki*; cited from earlier work
[3] = test system: patients with solid tumors; experiment: Clinical activity; type: in vivo, human
[4] = test system: blood glucose and insulin levels; experiment: Pharmacodynamics: insulin after standardized meal, 1,5-anhydroglucitol; type: in vivo, human
AKT3 = settings: read-out: AKT3 Ki*; cited from earlier work
[5] = Single dose plasma pharmacokinetics in patients; type: in vivo, human; settings: for Tmax: human, plasma, po, across all doses and regimens
How it was run: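 Fasted patients took one oral capsule dose (Cycle 0) before repeat dosing began. Drug was quantified by liquid-liquid extraction and HPLC-MS/MS (range 1–1000 ng/mL; LLOQ 1.00 ng/mL). Non-compartmental analysis gave AUC(0–24) and Cmax, and variability was expressed as CV%.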

[6] = any cause, all cohorts, N = 77, CTCAE v3.0
[7] = repeat dose, 75 mg, continuous daily regimen
[8] = 75 mg, continuous daily regimen

SMILES: Cn1ncc(Cl)c1-c1cc(C(=O)N[C@H](CN)Cc2ccc(F)c(F)c2)oc1Cl [GSK2141795]
- DLTs ([1]; 75 mg qd 7-on/7-off cohort): No DLTs
- DLTs ([1]; 75 mg t.i.w. cohort): No DLTs
- DLTs ([1]; 100 mg qd 7-on/7-off cohort): Two DLTs, grade 3 hyperglycemia and grade 3 rash
- DLTs ([1]; 100 mg qd cohort (exceeded the MTD)): two DLTs, including grade 1 stomatitis that did not resolve, leading to a treatment delay of >14 days, as well as grade 4 hypoglycemia
- DLTs ([1]; 100 mg t.i.w. cohort): No DLTs
- DLTs ([1]; 150 mg qd cohort (exceeded the MTD)): two DLTs of grade 3 hyperglycemia
- maximum tolerated dose (MTD) ([1]; 7-on/7-off schedule): 75 mg
- hyperglycemia, patients ([1]; all cohorts): 22%
- rash, patients ([1]; all cohorts): 22%
- patients with DLTs ([1]; all cohorts, cycle 1): 7 patients
- Abdominal pain, Grade 1 [1, 6]: 13 (17) n (%)
- Abdominal pain, Grade 2 [1, 6]: 4 (5) n (%)
- Abdominal pain, Grade 3 [1, 6]: 3 (4) n (%)
- Abdominal pain, Grade 4 [1, 6]: 0 n (%)
- Abdominal pain, Total [1, 6]: 20 (26) n (%)
- Back pain, Grade 1 [1, 6]: 11 (14) n (%)
- Back pain, Grade 2 [1, 6]: 3 (4) n (%)
- Back pain, Grade 3 [1, 6]: 1 (1) n (%)
- Back pain, Grade 4 [1, 6]: 0 n (%)
- Back pain, Total [1, 6]: 15 (19) n (%)
- Constipation, Grade 1 [1, 6]: 14 (18) n (%)
- Constipation, Grade 2 [1, 6]: 3 (4) n (%)
- Constipation, Grade 3 [1, 6]: 0 n (%)
- Constipation, Grade 4 [1, 6]: 0 n (%)
- Constipation, Total [1, 6]: 17 (22) n (%)
- Cough, Grade 1 [1, 6]: 9 (12) n (%)
- Cough, Grade 2 [1, 6]: 0 n (%)
- Cough, Grade 3 [1, 6]: 0 n (%)
- Cough, Grade 4 [1, 6]: 0 n (%)
- Cough, Total [1, 6]: 9 (12) n (%)
- Decreased appetite, Grade 1 [1, 6]: 23 (30) n (%)
- Decreased appetite, Grade 2 [1, 6]: 6 (8) n (%)
- Decreased appetite, Grade 3 [1, 6]: 0 n (%)
- Decreased appetite, Grade 4 [1, 6]: 1 (1) n (%)
- Decreased appetite, Total [1, 6]: 30 (39) n (%)
- Diarrhea, Grade 1 [1, 6]: 33 (43) n (%)
- Diarrhea, Grade 2 [1, 6]: 13 (17) n (%)
- Diarrhea, Grade 3 [1, 6]: 3 (4) n (%)
- Diarrhea, Grade 4 [1, 6]: 0 n (%)
- Diarrhea, Total [1, 6]: 49 (64) n (%)
- Dizziness, Grade 1 [1, 6]: 12 (16) n (%)
- Dizziness, Grade 2 [1, 6]: 0 n (%)
- Dizziness, Grade 3 [1, 6]: 0 n (%)
- Dizziness, Grade 4 [1, 6]: 0 n (%)
- Dizziness, Total [1, 6]: 12 (16) n (%)
- Dysgeusia, Grade 1 [1, 6]: 7 (9) n (%)
- Dysgeusia, Grade 2 [1, 6]: 1 (1) n (%)
- Dysgeusia, Grade 3 [1, 6]: 0 n (%)
- Dysgeusia, Grade 4 [1, 6]: 0 n (%)
- Dysgeusia, Total [1, 6]: 8 (10) n (%)
- Dyspnea, Grade 1 [1, 6]: 10 (13) n (%)
- Dyspnea, Grade 2 [1, 6]: 3 (4) n (%)
- Dyspnea, Grade 3 [1, 6]: 2 (3) n (%)
- Dyspnea, Grade 4 [1, 6]: 0 n (%)
- Dyspnea, Total [1, 6]: 15 (19) n (%)
- Fatigue, Grade 1 [1, 6]: 21 (27) n (%)
- Fatigue, Grade 2 [1, 6]: 16 (21) n (%)
- Fatigue, Grade 3 [1, 6]: 0 n (%)
- Fatigue, Grade 4 [1, 6]: 1 (1) n (%)
- Fatigue, Total [1, 6]: 38 (49) n (%)
- Headache, Grade 1 [1, 6]: 7 (9) n (%)
- Headache, Grade 2 [1, 6]: 0 n (%)
- Headache, Grade 3 [1, 6]: 1 (1) n (%)
- Headache, Grade 4 [1, 6]: 1 (1) n (%)
- Headache, Total [1, 6]: 9 (12) n (%)
- Hyperglycemia, Grade 1 [1, 6]: 2 (3) n (%)
- Hyperglycemia, Grade 2 [1, 6]: 9 (12) n (%)
- Hyperglycemia, Grade 3 [1, 6]: 5 (6) n (%)
- Hyperglycemia, Grade 4 [1, 6]: 1 (1) n (%)
- Hyperglycemia, Total [1, 6]: 17 (22) n (%)
- Mucosal inflammation, Grade 1 [1, 6]: 7 (9) n (%)
- Mucosal inflammation, Grade 2 [1, 6]: 1 (1) n (%)
- Mucosal inflammation, Grade 3 [1, 6]: 0 n (%)
- Mucosal inflammation, Grade 4 [1, 6]: 0 n (%)
- Mucosal inflammation, Total [1, 6]: 8 (10) n (%)
- Nausea, Grade 1 [1, 6]: 42 (55) n (%)
- Nausea, Grade 2 [1, 6]: 4 (5) n (%)
- Nausea, Grade 3 [1, 6]: 1 (1) n (%)
- Nausea, Grade 4 [1, 6]: 0 n (%)
- Nausea, Total [1, 6]: 47 (61) n (%)
- Peripheral edema, Grade 1 [1, 6]: 9 (12) n (%)
- Peripheral edema, Grade 2 [1, 6]: 0 n (%)
- Peripheral edema, Grade 3 [1, 6]: 0 n (%)
- Peripheral edema, Grade 4 [1, 6]: 0 n (%)
- Peripheral edema, Total [1, 6]: 9 (12) n (%)
- Pyrexia, Grade 1 [1, 6]: 10 (13) n (%)
- Pyrexia, Grade 2 [1, 6]: 2 (3) n (%)
- Pyrexia, Grade 3 [1, 6]: 0 n (%)
- Pyrexia, Grade 4 [1, 6]: 0 n (%)
- Pyrexia, Total [1, 6]: 12 (16) n (%)
- Rash, Grade 1 [1, 6]: 8 (10) n (%)
- Rash, Grade 2 [1, 6]: 8 (10) n (%)
- Rash, Grade 3 [1, 6]: 1 (1) n (%)
- Rash, Grade 4 [1, 6]: 0 n (%)
- Rash, Total [1, 6]: 17 (22) n (%)
- Urinary tract infection, Grade 1 [1, 6]: 6 (8) n (%)
- Urinary tract infection, Grade 2 [1, 6]: 6 (8) n (%)
- Urinary tract infection, Grade 3 [1, 6]: 0 n (%)
- Urinary tract infection, Grade 4 [1, 6]: 0 n (%)
- Urinary tract infection, Total [1, 6]: 12 (16) n (%)
- Vomiting, Grade 1 [1, 6]: 29 (38) n (%)
- Vomiting, Grade 2 [1, 6]: 3 (4) n (%)
- Vomiting, Grade 3 [1, 6]: 1 (1) n (%)
- Vomiting, Grade 4 [1, 6]: 0 n (%)
- Vomiting, Total [1, 6]: 33 (43) n (%)
- Weight decreased, Grade 1 [1, 6]: 12 (16) n (%)
- Weight decreased, Grade 2 [1, 6]: 5 (6) n (%)
- Weight decreased, Grade 3 [1, 6]: 0 n (%)
- Weight decreased, Grade 4 [1, 6]: 0 n (%)
- Weight decreased, Total [1, 6]: 17 (22) n (%)
- dose reductions for diarrhea ([1]; at the RP2D): 2 patients
- dose reductions for rash ([1]; at the RP2D): 3 patients
- grade 3 hyperglycemia ([1]; at the RP2D (75 mg qd), % of patients): 4%
- patients withdrawn as a result of an AE ([1]; of 77 enrolled (17%), at study completion): 13 patients
- recommended phase II dose (RP2D) ([1]; once-daily dosing, oral): 75 mg
- maximum tolerated dose (MTD) ([1]; qd dosing): 75 mg
- time to reach steady-state ([2]; continuous qd dosing): approximately 14 days
- concentration at 24 h ([2]; human, plasma, oral, 20 mg, C24, repeat dose 20 mg once daily (n = 1), day 8): 42.1 ng/mL
- Cmax ([2]; human, plasma, oral, 20 mg, Cmax, repeat dose 20 mg once daily (n = 1), day 8): 90.3 ng/mL
- Tmax ([2]; human, plasma, oral, 20 mg, Tmax, repeat dose 20 mg once daily (n = 1), day 8): 3 h
- Tmax ([2]; human, plasma, oral, median Tmax, repeat dose, generally): 2 to 4 h
- CV% in exposure, AUC(0–24) [2, 7]: 52%
- CV% in exposure, Cmax [2, 7]: 50%
- Ki (AKT1): 66 pM
- endometrial cancer patients with stable disease (SD) on therapy for more than 6 months ([3]; 75 mg qd): 4 patients
- prostate cancer patients with stable disease (SD) on therapy for more than 6 months ([3]; 75 mg qd): 3 patients
- partial responses (PRs) ([3]; RP2D 75 mg qd): two partial responses
- patients withdrawn due to disease progression ([3]; of 77 enrolled (68%), at study completion): 52 patients
- insulin levels following a standardized meal, day 15 compared with screening ([4]; 5 patients with matched insulin samples, cycle 1 day 15): Three of the five patients had two-fold greater insulin levels
- association of decreased 1,5-AG with GSK2141795 concentrations ([4]; screening vs steady state, linear regression): this association was not consistent across the study or across tumor types
- Ki (AKT3): 1500 pM
- mean variability (CV%) in exposure, AUC(0–24) [5, 8]: 37%
- mean variability (CV%) in exposure, Cmax [5, 8]: 62%
- Tmax ([5]; Tmax, majority): 2 to 4 h
- Tmax ([5]; median time to maximal concentration (Tmax)): 3 to 8 h
